# In ChEMBL document CHEMBL1134389, “Mapping and fitting the peripheral benzodiazepine receptor binding site by carboxamide derivatives. Comparison of different approaches to quantitative ligand-receptor interaction modeling” (J Med Chem, 2001):
# Target: Translocator protein (Rattus norvegicus, UniProt P16257)
# Experiment: Test in vitro, for potential ability to displace [3H]1 from PBR in rat brain cortex
# Assay type: tissue-based
# Outline: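 Rat cortical membranes homogenized in ice-cold PBS (50 mM, pH 7.4) with 100 mM NaCl, spun at 1000g, then pellet washed three times at 50000g and resuspended in PBS. Assay stopped by GF/B filtration, counted by liquid scintillation. IC50 fitted from six displacer concentrations, triplicate.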
# Chain of Translocator protein (P16257 whole entry, looked up): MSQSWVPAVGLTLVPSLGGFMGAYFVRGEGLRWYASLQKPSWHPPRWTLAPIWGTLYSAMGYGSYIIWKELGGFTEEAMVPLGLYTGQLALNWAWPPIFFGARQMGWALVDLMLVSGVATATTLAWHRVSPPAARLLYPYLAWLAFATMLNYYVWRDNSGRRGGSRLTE
row,IC50 [nM],Structure (SMILES)
1,> 10000,Cc1nc2ccccc2c(-c2ccccc2)c1C(=O)N(C)c1ccccc1
2,8870,CCCN(CCC)C(=O)c1ccccc1CN(CC)Cc1ccccc1
3,410,Cc1ccc(CN2Cc3nc4ccccc4c(-c4ccccc4)c3C2=O)cc1
4,> 10000,CCCN(CCC)C(=O)c1c(C)nc2ccccc2c1-c1ccccc1
5,5,CCN(CC)C(=O)c1cc(-c2ccccc2)c2ccccc2c1
6,8210,CCN(Cc1ccccc1)Cc1ccccc1C(=O)N(CC)CC
7,2900,CCN(Cc1ccccc1)Cc1nc2ccccc2c(-c2ccccc2)c1C(=O)NCc1ccccc1
8,540,CCOC(=O)c1c(N(CC)Cc2ccccc2)nc2ccccc2c1-c1ccccc1
9,373,CCN(Cc1ccccc1)Cc1nc2ccccc2c(-c2ccccc2)c1C(=O)N(CC)CC
10,3400,CCN(Cc1ccccc1)Cc1cc(-c2ccccc2)c2ccccc2n1
11,210,O=C1c2c(nc3ccccc3c2-c2ccccc2)CN1Cc1ccc(Cl)cc1
12,1320,CCN(Cc1ccccc1)Cc1nc2ccccc2c(-c2ccccc2)c1C(=O)N(C)c1ccccc1
13,> 10000,CCN(CC)C(=O)c1c(C)nc2ccccc2c1-c1ccccc1
14,27,CCN(CC)C(=O)c1cc(-c2ccccc2)c2ccccc2n1
15,456,CCCN(CCC)C(=O)c1c(CN(CC)Cc2ccccc2)nc2ccccc2c1-c1ccccc1
16,872,CCCNC(=O)c1c(CN(CC)Cc2ccccc2)nc2ccccc2c1-c1ccccc1
17,700,CCOC(=O)c1c(CN(CC)Cc2ccccc2)nc2ccccc2c1-c1ccccc1
18,3700,CCOC(=O)c1c(Cl)nc2ccccc2c1-c1ccccc1
19,1190,CCOC(=O)c1c(CN2CCc3ccccc3C2)nc2ccccc2c1-c1ccccc1
20,229,CCN(Cc1ccccc1)Cc1nc2ccccc2c(-c2ccccc2)c1C(=O)N(C)C
21,> 10000,CCN(Cc1ccccc1)Cc1ccccc1C(=O)N(C)c1ccccc1
22,> 10000,CCN(Cc1ccccc1)Cc1ccccc1C(=O)N(C)C
23,2480,CCN(Cc1ccccc1)Cc1nc2ccccc2c(-c2ccccc2)c1C(=O)N(C)c1ccc(Cl)cc1
24,4.1,CCN(Cc1ccccc1)Cc1c(C(=O)N(CC)CC)nc2ccccc2c1-c1ccccc1
